Reference: ChEMBL document CHEMBL2375308, “Synthesis and selected immunological properties of substituted quino[3,2-b]benzo[1,4]thiazines” (Eur J Med Chem, 2013)

Experiments:
PBMC [1] = experiment: Inhibition of LPS-induced TNFalpha production in human PBMC at 25 ug/mL after overnight incubation relative to DMSO-treated control; format: functional
Method in brief: (§1)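 Single-donor venous blood diluted 10× in RPMI-1640, 1 mL aliquots, stimulated with LPS (E. coli O111:B4). Compounds added at […]; corresponding DMSO dilutions as controls. Overnight incubation, supernatants frozen at −20 °C, TNF-α measured by biological assay; percentage inhibition versus DMSO control.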

PBMC [2] = experiment: Cytotoxicity against human PBMC cells at 10 ug/mL after 24 hrs by MTT assay relative to DMSO-treated control; format: cell-based
Method in brief: (§2)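 Ficoll-isolated PBMC ([…]) in supplemented RPMI-1640, 2 × 10⁵/well, cultured 24 h with the preparations at the indicated concentrations; compounds dissolved in DMSO (10 mg/mL stock) and diluted in medium.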

PBMC [3] = experiment: Inhibition of LPS-induced TNFalpha production in human PBMC at 5 ug/mL after overnight incubation relative to DMSO-treated control; format: functional; method in brief: as §1
PBMC [4] = experiment: Cytotoxicity against human PBMC cells at 50 ug/mL after 24 hrs by MTT assay relative to DMSO-treated control; format: cell-based; method in brief: as §2
PBMC [5] = experiment: Antiproliferative activity against PHA-stimulated human PBMC at 10 ug/mL after 4 days by MTT assay relative to DMSO-treated control; format: functional
Method in brief: (§3)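 PBMC from one donor's heparinized blood, Ficoll gradient isolated, in RPMI-1640 with 10% FCS; 2 × 10⁵ cells/well. PHA added at […]; compounds from DMSO stock (10 mg/mL) diluted in medium; matching DMSO dilutions as control. Four-day culture, proliferation read by MTT colorimetry; percentage inhibition versus control.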

PBMC [6] = experiment: Antiproliferative activity against PHA-stimulated human PBMC at 50 ug/mL after 4 days by MTT assay relative to DMSO-treated control; format: functional; method in brief: as §3

Compound	inhibition at 25 µg/mL (PBMC [1])	Activity (PBMC [2])	inhibition at 5 µg/mL (PBMC [3])	Activity (PBMC [4])	Activity (PBMC [5])	Activity (PBMC [6])
CSc1ccc2c(c1)Sc1cc3ccccc3nc1N2CCCNS(=O)(=O)c1ccc(C)cc1	20.8%	Non-toxic	72.1%	Non-toxic	-5.3%	-46.4%
Brc1ccc2c(c1)Nc1nc3ccccc3cc1S2	-25%	Non-toxic	11.2%	Non-toxic	4.3%	20.6%
CSc1ccc2c(c1)Sc1cc3ccccc3nc1N2CCCNC(C)=O	64.5%	Non-toxic	71.7%	Non-toxic	72.5%	68.8%
CSc1ccc2c(c1)Sc1cc3ccccc3nc1N2CCCCNS(=O)(=O)c1ccc(C)cc1	37.5%	Non-toxic	70.4%	Non-toxic	-5%	-34.7%
Brc1cccc2c1Sc1cc3ccccc3nc1N2	8.4%	Non-toxic	13.6%	Non-toxic	0.1%	16.4%
CC(=O)NCCCCN1c2ccccc2Sc2cc3ccccc3nc21	20.2%	Non-toxic	0%	Non-toxic	72.7%	94.3%
CCOC(=O)NCCCCN1c2ccccc2Sc2cc3ccccc3nc21	12.3%	Non-toxic	0.2%	Non-toxic	73.9%	83.7%
O=C(NCCCl)NCCCN1c2ccccc2Sc2cc3ccccc3nc21	5%	8.5%	14.6%	Non-toxic	11.2%	77.9%
Clc1ccc2c(c1)Sc1cc3ccccc3nc1N2	9.6%	Non-toxic	2%	Non-toxic	-0.3%	5.7%
Cc1ccc2c(c1)Sc1cc3ccccc3nc1N2	66.6%	2.4%	54.1%	15.4%	-17.9%	-6.2%
CCOC(=O)NCCCCN1c2ccc(Cl)cc2Sc2cc3ccccc3nc21	8.41%	Non-toxic	13.2%	Non-toxic	-0.7%	-12%
CCOC(=O)NCCCN1c2ccccc2Sc2cc3ccccc3nc21	14.1%	Non-toxic	7.7%	Non-toxic	69.7%	88.4%
CS(=O)(=O)NCCCN1c2ccc(Cl)cc2Sc2cc3ccccc3nc21	30.5%	Non-toxic	1.2%	Non-toxic	73.4%	74.4%
Cc1ccc(S(=O)(=O)NCCCN2c3ccccc3Sc3cc4ccccc4nc32)cc1	15.6%	Non-toxic	3.8%	Non-toxic	6.6%	-0.8%
CC(=O)NCCCN1c2ccc(Cl)cc2Sc2cc3ccccc3nc21	60.6%	Non-toxic	11.4%	Non-toxic	50.8%	58.3%
CN1CCCCC1CCN1c2ccccc2Sc2cc3ccccc3nc21 (centres undefined)	62.4%	Non-toxic	49.1%	4.5%	-23.5%	39.8%
CC(=O)NCCCN1c2ccccc2Sc2cc3ccccc3nc21	32.2%	Non-toxic	-0.4%	91.9%	68.7%	92.4%
CSc1ccc2c(c1)Sc1cc3ccccc3nc1N2	19.2%	Non-toxic	22.5%	Non-toxic	0%	2.9%
O=C(NCCCl)NCCCCN1c2ccccc2Sc2cc3ccccc3nc21	4.3%	7.9%	-1.8%	Non-toxic	16.6%	88.7%
Brc1ccc2c(c1)Sc1cc3ccccc3nc1N2	10.1%	Non-toxic	16.2%	Non-toxic	-9.7%	19%
O=C(NCCCl)NCCCCN1c2ccc(Cl)cc2Sc2cc3ccccc3nc21	56%	19.2%	54.8%	86.3%	98.4%	94.6%
CSc1ccc2c(c1)Sc1cc3ccccc3nc1N2CCCCNC(C)=O	60.4%	Non-toxic	46.8%	7.9%	54.7%	42%
CCOC(=O)NCCCCN1c2ccc(SC)cc2Sc2cc3ccccc3nc21	33.1%	Non-toxic	50.9%	Non-toxic	44.3%	27.8%
Clc1ccc2c(c1)Sc1cc3ccccc3nc1N2CCN1CCCCC1	56.7%	19.2%	-70.5%	83.8%	96.3%	98.2%
Fc1ccc2c(c1)Sc1cc3ccccc3nc1N2		50%			100%	
CSc1ccc2c(c1)Sc1cc3ccccc3nc1N2CCCCNS(C)(=O)=O	13.2%	Non-toxic	72.8%	Non-toxic	53.3%	62.7%
FC(F)(F)c1cccc2c1Sc1cc3ccccc3nc1N2	-2.6%	5%	74.9%	Non-toxic	2.3%	13.6%
Clc1ccc2c(c1)Nc1nc3ccccc3cc1S2	19.2%	Non-toxic	-1.2%	Non-toxic	16.3%	27.1%
